The nature of one data set: ABTS anti-radicals study. A digest of the protocol:
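ABTS (7 mM) combined with […] and held in the dark at 25 °C for 12–16 h to form radicals. Diluted in 0.01 M phosphate buffer, pH 7.4, to A734 of 0.70. 300 µL test compound solution added to 3.0 mL radical solution; decrease in absorbance recorded. Ascorbic acid as reference.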

Data set [1] can be described thus: DPPH radical scavenging assay. In a few lines: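 Test compound dilutions of 62.50–1000 µg/mL; 0.1 mL of each added to 3.0 mL DPPH in methanol. Incubated 30 min, then absorbance read at 517 nm. % scavenging = [(A0–A1)/A0]×100, where A0 is control and A1 is test absorbance. Ascorbic acid as reference.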
(DPPH is a stable violet radical that fades when it is reduced.)

The next data set is described as follows: H2O2 anti-radicals study. In a few lines: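 2 mM H2O2 in 50 mM phosphate buffer, pH 7.4, mixed with 0.1 mL test compound at various concentrations. Absorbance at 230 nm read against blank after 10 min; H2O2 scavenging calculated from absorbance.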
Another data set has as its system HCT-116. In words: MTT assay. In kind it is cell-based. The note with it: Homo sapiens, HCT-116, 48 h. In a few lines:
(§1)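 Cells grown in DMEM with 10% FBS, streptomycin 100 µg/mL and penicillin 100 IU/mL, at 37 °C, 5% CO2. Seeded at 6×10^4 cells/mL (80% confluence) and incubated overnight. Medium replaced with fresh medium holding test compound at 31.25–1000 ppm for 48 h.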
A general note: Tetrazolium assays rely on reduction of a dye to a coloured formazan, in cell work by metabolically active cells.

A further data set relates to MDA-MB-231. In words: MTT assay. In kind it is cell-based. The note with it: Homo sapiens, MDA-MB-231, 48 h. A digest of the protocol: as §1
Another data set has as its system NIH/3T3. The data set is described as follows: MTT assay. The note with it: Mus musculus, NIH3T3, 48 h. In kind it is cell-based. A digest of the protocol: as §1
A further data set has as its system MCF-7. The data set is described as follows: MTT assay. In kind it is cell-based. The note with it: Homo sapiens, MCF7, 48 h. In a few lines:
as §1

Data set [2] is described as follows: MTT assay, normal cell line. In kind it is cell-based. The note with it: human, WI-38 normal cell line. A digest of the protocol: as §1
The subject of a further data set is WI-38. The data set is described as follows: MTT assay, normal cell line. In kind it is cell-based. The conditions noted are these: Homo sapiens, WI-38, WI-38 normal cell line. In a few lines: as §1
Data set [3] addresses acetylcholinesterase (AChE) (Electrophorus electricus, UniProt O42275). In words: biochemical. The arrangement: species or system electric eel.
Data set [4] concerns the target butyrylcholinesterase (BChE) (Equus caballus, UniProt P81908). In words: Butyrylcholinesterase inhibitory assay. Type of data set: biochemical, equine. The conditions noted are these: for inhibition at 62.5 µg/mL: read-out: Butyrylcholinesterase (BChE) Percent Inhibition (Mean±SEM), 62.5 μg/mL; for inhibition at 125 µg/mL: read-out: Butyrylcholinesterase (BChE) Percent Inhibition (Mean±SEM), 125 μg/mL; for inhibition at 250 µg/mL: read-out: Butyrylcholinesterase (BChE) Percent Inhibition (Mean±SEM), 250 μg/mL; for inhibition at 1000 µg/mL: read-out: Butyrylcholinesterase (BChE) Percent Inhibition (Mean±SEM), 1000 μg/mL.

The subject of the next data set is Pheretima posthuma. The data set is described as follows: Anthelmintic study. In a few lines: (§2)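 P. posthuma (7–9 cm) collected from muddy soil; A. galli taken from domestic chicken intestine. Test compound suspended in distilled water with Tween 80 at 10, 20 and 40 mg. 25 mL per Petri dish, six worms per dish. […] Paralysis and death times recorded.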
The next data set deals with Ascaridia galli. In words: Anthelmintic study. In a few lines:
as §2

For another data set, the target named is α-glucosidase (Saccharomyces cerevisiae, UniProt P53341). In words: α-Glucosidase inhibition chromogenic assay. Type of data set: biochemical.
[5] abbreviates: 1000 µg/mL, listed as test compound.
Where [6] appears, read: 40 mg/mL, listed as test compound.
The mark [7] stands for this setting: 40 mg/mL, listed as albendazole.

The structures appear in SMILES notation. Converted amounts (≈) assume the structure as drawn. Structures can show the parent of a compound that is named as a salt. Where two headings read alike, the source gives them in different places.

Broadly, the IC50 is the concentration that inhibits the measured activity by half. High values mean a need for much substance, low ones inhibition by little substance.

butyrylcholinesterase (BChE), sequence (P81908 whole entry): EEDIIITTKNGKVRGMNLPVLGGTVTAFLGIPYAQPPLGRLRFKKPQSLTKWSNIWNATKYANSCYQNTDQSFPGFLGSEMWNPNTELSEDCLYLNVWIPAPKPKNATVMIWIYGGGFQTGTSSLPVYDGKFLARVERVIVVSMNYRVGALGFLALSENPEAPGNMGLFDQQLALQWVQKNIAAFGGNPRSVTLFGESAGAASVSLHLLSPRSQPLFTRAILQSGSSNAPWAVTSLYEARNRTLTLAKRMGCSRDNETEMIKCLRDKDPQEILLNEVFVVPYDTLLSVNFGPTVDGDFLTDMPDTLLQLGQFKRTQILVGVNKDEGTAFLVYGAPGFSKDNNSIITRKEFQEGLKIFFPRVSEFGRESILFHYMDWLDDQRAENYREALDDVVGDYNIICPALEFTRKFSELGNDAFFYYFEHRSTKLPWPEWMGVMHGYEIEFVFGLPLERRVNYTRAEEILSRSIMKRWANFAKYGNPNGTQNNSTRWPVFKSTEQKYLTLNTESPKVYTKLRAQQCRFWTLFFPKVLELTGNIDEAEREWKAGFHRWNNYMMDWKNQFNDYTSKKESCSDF
acetylcholinesterase (AChE), sequence (O42275 24-633): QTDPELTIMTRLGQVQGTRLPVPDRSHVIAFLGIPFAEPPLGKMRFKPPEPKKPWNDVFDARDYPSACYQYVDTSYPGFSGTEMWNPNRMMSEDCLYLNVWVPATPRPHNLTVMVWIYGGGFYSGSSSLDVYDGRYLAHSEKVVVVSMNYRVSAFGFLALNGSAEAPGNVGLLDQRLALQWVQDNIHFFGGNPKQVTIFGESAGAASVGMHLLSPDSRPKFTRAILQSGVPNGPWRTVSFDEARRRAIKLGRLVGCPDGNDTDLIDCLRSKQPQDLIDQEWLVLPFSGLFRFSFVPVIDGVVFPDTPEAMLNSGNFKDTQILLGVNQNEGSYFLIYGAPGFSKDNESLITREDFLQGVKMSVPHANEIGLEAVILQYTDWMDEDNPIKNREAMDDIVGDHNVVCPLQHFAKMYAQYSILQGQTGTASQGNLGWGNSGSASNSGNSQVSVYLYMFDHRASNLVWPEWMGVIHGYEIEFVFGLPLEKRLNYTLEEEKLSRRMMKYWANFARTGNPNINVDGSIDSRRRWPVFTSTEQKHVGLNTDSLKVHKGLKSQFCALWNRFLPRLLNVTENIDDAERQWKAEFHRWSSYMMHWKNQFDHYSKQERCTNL
α-glucosidase, sequence (P53341 whole entry): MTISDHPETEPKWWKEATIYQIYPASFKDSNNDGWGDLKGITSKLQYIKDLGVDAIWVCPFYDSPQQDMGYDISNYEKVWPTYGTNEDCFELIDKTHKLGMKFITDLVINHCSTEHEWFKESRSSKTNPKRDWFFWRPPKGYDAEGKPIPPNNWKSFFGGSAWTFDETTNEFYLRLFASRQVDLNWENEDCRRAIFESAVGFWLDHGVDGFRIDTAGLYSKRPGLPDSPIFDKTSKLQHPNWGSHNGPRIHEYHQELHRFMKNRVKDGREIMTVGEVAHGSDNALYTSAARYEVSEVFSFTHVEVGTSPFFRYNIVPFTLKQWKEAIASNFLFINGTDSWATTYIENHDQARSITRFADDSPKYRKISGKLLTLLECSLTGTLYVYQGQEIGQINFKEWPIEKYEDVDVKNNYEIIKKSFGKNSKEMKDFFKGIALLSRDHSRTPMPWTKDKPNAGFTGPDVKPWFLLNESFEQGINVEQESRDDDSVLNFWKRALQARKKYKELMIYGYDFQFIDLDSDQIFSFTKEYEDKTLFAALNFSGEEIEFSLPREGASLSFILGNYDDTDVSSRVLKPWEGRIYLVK

Consider `O=C1O[C@H]([C@@H](O)CO)C(O)=C1O` [Ascorbic acid, ascorbic acid, reference compound], for which the “ABTS IC50 value” in “ABTS anti-radicals study” amounted to 18.04 µg/mL. The “ABTS % Inhibition (Mean±SEM)” value in “ABTS anti-radicals study” (62.5 µg/mL) is recorded as 59.12±0.34%; in the data set “ABTS anti-radicals study” (125 µg/mL), 64.47±0.49%; in the data set “ABTS anti-radicals study” (250 µg/mL) it was 69.75±0.14%; in “ABTS anti-radicals study” (500 µg/mL), 76.59±0.30%; in “ABTS anti-radicals study” (1000 µg/mL), 81.85±0.18%. Moreover, the “DPPH IC50 value” in data set [1] is 11.39 µg/mL. Moreover, the “DPPH % Inhibition (Mean±SEM)” value stood at 61.35±0.18% in data set [1] (62.5 µg/mL); 66.20±0.15% in [1] (125 µg/mL); 73.42±0.11% in data set [1] (250 µg/mL); 78.62±0.17% in [1] (500 µg/mL); 83.53±0.20% in [1] (1000 µg/mL). In “H2O2 anti-radicals study”, the “H2O2 IC50 value” worked out at 29.73 µg/mL. Moreover, the “H2O2 % Inhibition (Mean±SEM)” value in the data set “H2O2 anti-radicals study” (62.5 µg/mL) is 56.67±1.67%; in “H2O2 anti-radicals study” (125 µg/mL), 61.33±1.33%; in the data set “H2O2 anti-radicals study” (250 µg/mL), 68.85±1.85%; in “H2O2 anti-radicals study” (500 µg/mL), 74.67±0.67%; in “H2O2 anti-radicals study” (1000 µg/mL), 78.00±1.15%.
`CCC(C=O)C1CC(=O)N(c2ccccc2)C1=O` (centres unmarked) [2-(2,5-dioxo-1-phenylpyrrolidin-3-yl)butanal]: the IC50 was 78 µg/mL (≈ 318 µM) in the data set with HCT-116; 231 µg/mL (≈ 942 µM) in the data set on MDA-MB-231; 181 µg/mL (≈ 738 µM) in the data set with NIH/3T3; 277 µg/mL (≈ 1130 µM) with MCF-7; over 3000 µg/mL with WI-38; 422 µM in data set [3]. Further, the midpoint of inhibition in data set [4], the IC50, lay at 539 µM. In addition, the cytotoxicity at 48 h, 1000 ppm in [2] came out at 16%. Also, the “Acetylcholinesterase (AChE) Percent Inhibition (Mean±SEM)” value in data set [3] (1000 µg/mL) came to 71.3±1.9%. In addition, the inhibition at 62.5 µg/mL in data set [3] (read-out: Acetylcholinesterase (AChE) Percent Inhibition (Mean±SEM), 62.5 μg/mL) is 39.6%; in data set [4], 36.9%. Further, the inhibition at 125 µg/mL in data set [3] (read-out: Acetylcholinesterase (AChE) Percent Inhibition (Mean±SEM), 125 μg/mL) is 55.9%; in data set [4] it was 49.3%. In addition, the inhibition at 250 µg/mL in [3] (read-out: Acetylcholinesterase (AChE) Percent Inhibition (Mean±SEM), 250 μg/mL) is 61.2%; in data set [4] it was 52.7%. For the same molecule, the inhibition at 500 µg/mL in [3] (read-out: Acetylcholinesterase (AChE) Percent Inhibition (Mean±SEM), 500 μg/mL) was 65.4%; in [4] (read-out: Butyrylcholinesterase (BChE) Percent Inhibition (Mean±SEM), 500 μg/mL), 64.3%. Besides, the inhibition at 1000 µg/mL amounted to 71.3 ± 1.92% in data set [3] (read-out: Acetylcholinesterase (AChE) Percent Inhibition (Mean±SEM), 1000 μg/mL) and 73.4 ± 1.92% in [4]. For the same molecule, the “Butyrylcholinesterase (BChE) Percent Inhibition (Mean±SEM)” value in data set [4] (1000 µg/mL) stood at 73.4±1.9%. Moreover, the “ABTS IC50 value” worked out at 84.36 µg/mL in the data set “ABTS anti-radicals study” and 139.74 µg/mL in the data set “ABTS anti-radicals study” (listed as test compound). The “ABTS % Inhibition (Mean±SEM)” value in “ABTS anti-radicals study” (62.5 µg/mL) was determined as 48.08±2.19%; in “ABTS anti-radicals study” (125 µg/mL), 57.22±1.63%; in “ABTS anti-radicals study” (250 µg/mL), 61.28±0.84%; in the data set “ABTS anti-radicals study” (500 µg/mL) it was 68.35±1.96%; in “ABTS anti-radicals study” (1000 µg/mL) it was 75.84±1.58%; in the data set “ABTS anti-radicals study” (setting [5]), 72.85±1.17%. The “DPPH IC50 value” in data set [1] is 139.74 µg/mL; in data set [1] (listed as test compound), 84.36 µg/mL. Moreover, the “DPPH % Inhibition (Mean±SEM)” value in [1] (62.5 µg/mL) was found to be 33.32±2.04%; in data set [1] (125 µg/mL) it was 49.01±1.28%; in data set [1] (250 µg/mL), 61.41±2.36%; in data set [1] (500 µg/mL), 71.36±1.92%; in [1] (1000 µg/mL) it was 72.85±1.17%; in data set [1] (setting [5]) it was 75.84±1.58%. For the same molecule, the “H2O2 IC50 value” in the data set “H2O2 anti-radicals study” was 752.21 µg/mL. In addition, the “H2O2 % Inhibition (Mean±SEM)” value amounted to 26.08±2.66% in “H2O2 anti-radicals study” (62.5 µg/mL); 31.58±1.40% in “H2O2 anti-radicals study” (125 µg/mL); 39.92±2.08% in the data set “H2O2 anti-radicals study” (250 µg/mL); 46.08±1.36% in “H2O2 anti-radicals study” (500 µg/mL); 54.82±1.82% in the data set “H2O2 anti-radicals study” (1000 µg/mL). In addition, the “Pheretima posthuma Death Time” value with Pheretima posthuma (10 mg/mL) is 23.67 ± 1.52 min; with Pheretima posthuma (20 mg/mL), 19.23 ± 2.56 min; with Pheretima posthuma (40 mg/mL) it was 14.71 ± 1.73 min; in the data set on Pheretima posthuma (setting [6]), 14.71 min. Besides, the “Pheretima posthuma Paralysis Time” value in the data set on Pheretima posthuma (10 mg/mL) came to 06.67 ± 1.08 min; in the data set with Pheretima posthuma (20 mg/mL) it was 05.68 ± 0.34 min; in the data set on Pheretima posthuma (40 mg/mL), 02.48 ± 1.62 min; with Pheretima posthuma (setting [6]), 2.48 min. Besides, the “Ascaridia galli Death Time” value in the data set on Ascaridia galli (10 mg/mL) was 18.42 ± 1.70 min; in the data set on Ascaridia galli (20 mg/mL), 11.36 ± 1.94 min; in the data set with Ascaridia galli (40 mg/mL), 09.39 ± 1.48 min. The “Ascaridia galli Paralysis Time” value in the data set with Ascaridia galli (10 mg/mL) was 06.54 ± 1.67 min; in the data set on Ascaridia galli (20 mg/mL) it was 04.82 ± 1.38 min; with Ascaridia galli (40 mg/mL) it was 02.19 ± 0.96 min.
`COc1ccc2c3c1O[C@H]1C[C@@H](O)C=C[C@@]31CCN(C)C2` [Galanthamine, Galanthamine hydrobromide, reference compound]: in [4], the inhibition at 62.5 µg/mL is 71.4%, the inhibition at 125 µg/mL was 78.6%, the inhibition at 250 µg/mL is 82.8% and the inhibition at 1000 µg/mL was found to be 95%.
On to `CCCSc1ccc2nc(NC(=O)OC)[nH]c2c1` [Alb, Albendazole, reference compound], for which the “Pheretima posthuma Death Time” value in the data set on Pheretima posthuma (10 mg/mL) turned out to be 48.70 ± 2.06 min; with Pheretima posthuma (20 mg/mL), 39.33 ± 1.54 min; in the data set on Pheretima posthuma (40 mg/mL), 28.92 ± 2.68 min; in the data set on Pheretima posthuma (setting [7]), 28.92 min. Further, the “Pheretima posthuma Paralysis Time” value in the data set with Pheretima posthuma (10 mg/mL) amounted to 09.08 ± 1.56 min; with Pheretima posthuma (20 mg/mL), 07.24 ± 1.38 min; with Pheretima posthuma (40 mg/mL), 04.67 ± 0.57 min; with Pheretima posthuma (setting [7]), 4.67 min. Besides, the “Ascaridia galli Death Time” value with Ascaridia galli (10 mg/mL) came out at 36.32 ± 1.36 min; in the data set with Ascaridia galli (20 mg/mL) it was 32.56 ± 1.93 min; in the data set with Ascaridia galli (40 mg/mL) it was 25.68 ± 3.62 min. The “Ascaridia galli Paralysis Time” value in the data set on Ascaridia galli (10 mg/mL) worked out at 11.26 ± 2.81 min; in the data set on Ascaridia galli (20 mg/mL), 09.45 ± 1.63 min; in the data set on Ascaridia galli (40 mg/mL), 07.18 ± 1.74 min.
As to `C[C@H]1O[C@H](O[C@H]2[C@H](O)[C@@H](O)[C@@H](O[C@H]3[C@H](O)[C@@H](O)C(O)O[C@@H]3CO)O[C@@H]2CO)[C@H](O)[C@@H](O)[C@@H]1N[C@H]1C=C(CO)[C@@H](O)[C@H](O)[C@H]1O` (some centres unmarked) [Acarbose, acarbose], the “Percent α-glucosidase inhibition” value on α-glucosidase (31.25 µg/mL) turned out to be 59.7±1.7%; on α-glucosidase (62.5 µg/mL), 67.3±2.8%; at α-glucosidase (125 µg/mL), 71.7±1.7%; at α-glucosidase (250 µg/mL), 74.4± 2.3%; at α-glucosidase (500 µg/mL) it was 81.7±2.6%; at α-glucosidase (1000 µg/mL), 86.7±2.6%.
